Experimental findings from ChEMBL document CHEMBL1135955, “Substituted benzocyloheptenes as potent and selective alpha(v) integrin antagonists” (Bioorg Med Chem Lett, 2002) are described below.

For data set [1], the target named is Integrin alpha-IIb/beta-3 (Homo sapiens, UniProt P05106+P08514). Kind of data set: Displacement of fibrinogen from Human integrin alphaIIb-beta3. Type of data set: protein-complex assay. The method, boiled down: (§1)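 Purified-receptor ligand-binding assay on human integrins αvβ3 and αvβ5 (vitronectin displacement) and αIIbβ3 (receptor from platelets). Bound ligand was detected indirectly by colorimetric reading after adding an anti-biotin antibody coupled to alkaline phosphatase. IC50 came from sigmoid variable-slope fits of dose–response data from at least two experiments per compound.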
Sequence of Integrin alpha-IIb/beta-3 (P05106 27-788 limits assumed): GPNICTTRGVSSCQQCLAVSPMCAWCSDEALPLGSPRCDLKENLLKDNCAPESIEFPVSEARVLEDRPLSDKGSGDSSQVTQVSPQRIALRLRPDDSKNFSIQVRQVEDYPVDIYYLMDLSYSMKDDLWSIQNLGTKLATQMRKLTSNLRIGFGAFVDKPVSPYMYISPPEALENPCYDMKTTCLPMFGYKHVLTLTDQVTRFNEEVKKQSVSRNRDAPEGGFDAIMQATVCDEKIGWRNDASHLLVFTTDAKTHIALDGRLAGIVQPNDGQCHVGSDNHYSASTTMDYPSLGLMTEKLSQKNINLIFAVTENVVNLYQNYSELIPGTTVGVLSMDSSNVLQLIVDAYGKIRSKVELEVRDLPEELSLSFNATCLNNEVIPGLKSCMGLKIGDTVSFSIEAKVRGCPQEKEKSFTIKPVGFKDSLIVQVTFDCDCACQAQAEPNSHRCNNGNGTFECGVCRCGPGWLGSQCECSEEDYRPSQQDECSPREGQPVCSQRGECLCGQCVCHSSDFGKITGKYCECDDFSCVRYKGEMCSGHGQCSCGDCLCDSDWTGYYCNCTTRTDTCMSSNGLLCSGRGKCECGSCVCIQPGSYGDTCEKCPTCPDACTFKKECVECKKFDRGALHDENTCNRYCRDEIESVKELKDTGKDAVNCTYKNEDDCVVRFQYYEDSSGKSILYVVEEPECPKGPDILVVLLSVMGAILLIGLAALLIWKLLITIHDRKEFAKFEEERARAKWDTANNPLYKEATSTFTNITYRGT
Sequence of Integrin alpha-IIb/beta-3 (P08514 32-887 limits assumed): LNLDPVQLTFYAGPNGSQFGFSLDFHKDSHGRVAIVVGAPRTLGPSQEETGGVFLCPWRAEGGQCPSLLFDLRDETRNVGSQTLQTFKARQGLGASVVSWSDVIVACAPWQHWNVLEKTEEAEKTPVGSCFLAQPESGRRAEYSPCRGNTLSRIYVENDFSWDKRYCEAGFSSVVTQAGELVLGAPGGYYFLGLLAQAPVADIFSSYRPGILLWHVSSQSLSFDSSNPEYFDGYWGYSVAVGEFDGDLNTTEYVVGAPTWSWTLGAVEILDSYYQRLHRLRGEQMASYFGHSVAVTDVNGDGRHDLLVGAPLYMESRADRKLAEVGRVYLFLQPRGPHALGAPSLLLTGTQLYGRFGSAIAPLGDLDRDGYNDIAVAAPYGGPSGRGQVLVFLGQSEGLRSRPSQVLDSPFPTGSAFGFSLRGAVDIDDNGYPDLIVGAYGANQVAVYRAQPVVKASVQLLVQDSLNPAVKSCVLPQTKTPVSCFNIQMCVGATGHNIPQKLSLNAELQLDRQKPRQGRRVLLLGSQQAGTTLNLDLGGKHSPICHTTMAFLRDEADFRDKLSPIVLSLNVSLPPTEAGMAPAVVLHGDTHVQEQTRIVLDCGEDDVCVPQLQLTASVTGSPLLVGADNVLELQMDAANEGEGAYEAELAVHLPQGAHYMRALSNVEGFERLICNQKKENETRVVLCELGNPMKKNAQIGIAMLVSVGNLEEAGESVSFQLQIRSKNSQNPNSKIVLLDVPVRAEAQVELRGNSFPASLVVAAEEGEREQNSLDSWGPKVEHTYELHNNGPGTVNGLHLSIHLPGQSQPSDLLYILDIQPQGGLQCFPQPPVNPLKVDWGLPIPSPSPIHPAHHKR
Sequence of Integrin alpha-IIb/beta-3 (P08514 891-1039 limits assumed): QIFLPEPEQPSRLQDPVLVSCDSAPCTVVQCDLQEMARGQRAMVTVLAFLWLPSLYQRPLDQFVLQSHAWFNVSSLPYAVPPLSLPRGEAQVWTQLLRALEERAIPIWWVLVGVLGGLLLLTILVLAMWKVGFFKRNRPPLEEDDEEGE

Data set [2] concerns the target Integrin alpha-V/beta-5 (Homo sapiens, UniProt P06756+P18084). Kind of data set: Displacement of vitronectin from human integrin alphaV-beta5. It counts as protein-complex assay. The method, boiled down: as §1
The species named for data set [3] is Homo sapiens. Put plainly: Oral absorption using Caco-2 cell monolayers. It counts as ADME. The following applies: in vitro.
In data set [4] the target is Integrin alpha-V/beta-3 (Homo sapiens, UniProt P05106+P06756). Kind of data set: Displacement of vitronectin from Human integrin alphaV-beta3. It counts as protein-complex assay. The method, boiled down: as §1
Sequence of Integrin alpha-V/beta-3 (P05106 27-788 limits assumed): as the sequence (P05106 27-788 limits assumed) above
Sequence of Integrin alpha-V/beta-3 (P06756 31-889 limits assumed): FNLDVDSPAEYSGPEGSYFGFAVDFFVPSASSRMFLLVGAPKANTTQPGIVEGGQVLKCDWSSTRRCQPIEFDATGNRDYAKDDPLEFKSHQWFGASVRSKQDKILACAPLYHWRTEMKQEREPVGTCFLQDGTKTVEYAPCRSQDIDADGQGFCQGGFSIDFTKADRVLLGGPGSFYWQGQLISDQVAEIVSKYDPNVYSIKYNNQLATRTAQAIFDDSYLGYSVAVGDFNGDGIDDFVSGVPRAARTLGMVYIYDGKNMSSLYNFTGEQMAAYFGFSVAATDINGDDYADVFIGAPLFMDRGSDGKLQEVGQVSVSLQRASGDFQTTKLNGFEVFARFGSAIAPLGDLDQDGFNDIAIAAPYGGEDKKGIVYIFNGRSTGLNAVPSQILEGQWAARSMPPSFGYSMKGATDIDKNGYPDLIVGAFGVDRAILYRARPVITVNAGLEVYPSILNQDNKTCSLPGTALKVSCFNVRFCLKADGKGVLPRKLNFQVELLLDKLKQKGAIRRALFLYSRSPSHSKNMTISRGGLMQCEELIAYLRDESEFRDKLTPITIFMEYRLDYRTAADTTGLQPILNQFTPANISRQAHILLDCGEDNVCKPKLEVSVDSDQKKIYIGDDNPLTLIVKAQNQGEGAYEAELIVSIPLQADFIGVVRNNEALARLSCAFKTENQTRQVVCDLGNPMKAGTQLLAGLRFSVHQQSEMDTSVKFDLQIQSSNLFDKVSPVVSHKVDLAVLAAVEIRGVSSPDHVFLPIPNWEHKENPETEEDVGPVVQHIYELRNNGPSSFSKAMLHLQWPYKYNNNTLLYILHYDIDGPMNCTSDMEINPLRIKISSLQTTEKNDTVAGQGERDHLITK
Sequence of Integrin alpha-V/beta-3 (P06756 891-1048 limits assumed): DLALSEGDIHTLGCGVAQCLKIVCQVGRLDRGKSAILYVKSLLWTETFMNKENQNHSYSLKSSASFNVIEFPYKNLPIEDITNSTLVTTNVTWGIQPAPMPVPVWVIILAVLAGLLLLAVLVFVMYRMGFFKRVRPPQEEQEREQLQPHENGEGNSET
The subject of data set [5] is IGROV-1. Kind of data set: Cellular adhesion inhibitory concentration with IGROV-1 cell line. Type of data set: functional, cell-based. The following applies: Homo sapiens. The method, boiled down:
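Human ovarian carcinoma IGROV-1 cells were preincubated with compound before adhesion. They were then washed, fixed and stained with crystal violet, and adhesion was quantified by image analysis. IC50 came from sigmoid variable-slope fits of dose–response sets from at least two experiments.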

Sequence of Integrin alpha-V/beta-5 (P06756 31-889 limits assumed): as the sequence (P06756 31-889 limits assumed) above
Sequence of Integrin alpha-V/beta-5 (P06756 891-1048 limits assumed): as the sequence (P06756 891-1048 limits assumed) above
Sequence of Integrin alpha-V/beta-5 (P18084 24-799 limits assumed): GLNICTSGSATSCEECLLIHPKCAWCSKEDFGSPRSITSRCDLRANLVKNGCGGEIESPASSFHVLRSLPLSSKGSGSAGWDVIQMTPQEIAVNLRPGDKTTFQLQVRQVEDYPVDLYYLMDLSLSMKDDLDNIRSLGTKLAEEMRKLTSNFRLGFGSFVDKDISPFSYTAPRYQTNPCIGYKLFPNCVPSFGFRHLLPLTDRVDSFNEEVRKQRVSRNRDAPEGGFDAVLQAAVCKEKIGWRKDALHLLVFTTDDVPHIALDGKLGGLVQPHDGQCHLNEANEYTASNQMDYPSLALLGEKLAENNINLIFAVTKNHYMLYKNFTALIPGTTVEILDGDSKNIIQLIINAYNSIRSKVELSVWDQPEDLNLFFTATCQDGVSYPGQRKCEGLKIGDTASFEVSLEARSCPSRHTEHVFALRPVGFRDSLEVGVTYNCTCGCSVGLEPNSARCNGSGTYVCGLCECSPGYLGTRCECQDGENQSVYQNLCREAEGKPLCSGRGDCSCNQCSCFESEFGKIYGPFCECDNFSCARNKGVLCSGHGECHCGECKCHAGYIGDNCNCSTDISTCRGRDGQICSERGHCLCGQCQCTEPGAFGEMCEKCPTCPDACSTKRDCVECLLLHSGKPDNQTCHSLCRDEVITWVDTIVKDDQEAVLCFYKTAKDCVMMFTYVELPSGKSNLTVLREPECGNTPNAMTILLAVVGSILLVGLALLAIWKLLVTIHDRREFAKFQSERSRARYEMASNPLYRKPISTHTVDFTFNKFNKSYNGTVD

Turning to `O=C(O)CC1CC(CNC(=O)CCCc2ccc3c(n2)NCCC3)=CCc2ccccc21` (stereo not given), the IC50 worked out at 1490 nM in data set [1], 0.3 nM in data set [2], 0.3 nM in data set [4] and 6.9 nM in data set [5]. In data set [3], this compound showed an Absorption of 92%.

For `O=C(O)CC1CC(CNC(=O)CCNc2ccccn2)=CCc2ccccc21` (stereo not given), the half-maximal inhibitory concentration (IC50) came out at 1700 nM in data set [1], 22 nM in data set [2], 584 nM in data set [4] and 338 nM in data set [5]. Besides, the Absorption in data set [3] amounted to 93%.

In the case of `O=C(O)CC1CC(CNC(=O)CCCNC2=NCCCN2)=CCc2ccccc21` (stereo not given), the IC50 in data set [1] came to 330 nM; in data set [2] it was 0.1 nM; in data set [4], 0.2 nM; in data set [5] it was 2.7 nM. The Absorption in data set [3] is recorded as below 20%.

Regarding `O=C(O)CC1CC(CNC(=O)CCCNc2nccs2)=CCc2ccccc21` (stereo not given), the IC50 was above 10000 nM in data set [1], 20 nM in data set [2], 45 nM in data set [4] and 40 nM in data set [5]. The compound further registered an Absorption in data set [3] of 96%.

For `O=C(O)CC1CC(CNC(=O)CCCCNc2ccccn2)=CCc2ccccc21` (stereo not given), the IC50 in data set [1] worked out at 1200 nM; in data set [2], 0.9 nM; in data set [4], 2.7 nM; in data set [5], 12 nM. The compound also yielded an Absorption in data set [3] of 96%.

With `CN(CCCC(=O)NCC1=CCc2ccccc2C(CC(=O)O)C1)c1ccccn1` (stereo not given), the IC50 in data set [1] was 667 nM; in data set [2] it was 40 nM; in data set [4] it was 68 nM; in data set [5], 2030 nM. Besides, the Absorption in data set [3] amounted to 94%.

For `O=C(O)CC1CC(CNC(=O)CCCNc2nc3ccccc3[nH]2)=CCc2ccccc21` (stereo not given), the IC50 in data set [1] was 1020 nM; in data set [2], 0.5 nM; in data set [4] it was 0.6 nM; in data set [5], 1.8 nM. In data set [3], this compound gave an Absorption below 20%.

For the compound `O=C(O)CC1CC(CNC(=O)CCCNc2ccccn2)=CCc2ccccc21` (stereo not given), the concentration for half-maximal inhibition (IC50) came out at 4360 nM in data set [1], 0.8 nM in data set [2], 1.9 nM in data set [4] and 2 nM in data set [5]. The Absorption in data set [3] is 95%.

For `O=C(O)CC1CC(CNC(=O)CCCNC2=NCCN2)=CCc2ccccc21` (stereo not given), the IC50 stood at 110 nM in data set [1], 0.2 nM in data set [2], 0.3 nM in data set [4] and 18 nM in data set [5]. The same compound showed an Absorption in data set [3] below 20%.

Consider `O=C(O)CC1CC(CNC(=O)CCNCc2ccccn2)=CCc2ccccc21` (stereo not given), for which the IC50 in data set [1] amounted to 552 nM; in data set [2], 119 nM; in data set [4], 842 nM; in data set [5], 2700 nM. This compound also came in with an Absorption in data set [3] of 23%.

One may read the IC50 as the concentration that gives 50% inhibition. The low end stands for higher potency, the high end for lower potency.
